Reference: ChEMBL document CHEMBL5357072, “Structural Modification of Noscapine via Photoredox/Nickel Dual Catalysis for the Discovery of S-Phase Arresting Agents” (ACS Med Chem Lett, 2024)

tested on: NB-4; test: Antiproliferative activity against human NB4 cells assessed as cell growth inhibition at 10 uM incubated for 48 hrs by CCK8 assay relative to control; type: functional; details: read-out: GI
How it was run: (§1)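 Single-concentration screen of six cancer cell lines. Cells were exposed to 10 μM compound and growth was measured by CCK-8 assay. Results are reported as inhibition rate at 10 μM.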

Compound | inhibition of growth at 10 µM [%]
COc1ccc2c(c1OC)C(=O)O[C@@H]2[C@H]1c2c(c(C3CN(C(=O)OC(C)(C)C)C3)c3c(c2OC)OCO3)CCN1C(=O)OC(C)(C)C | 30.1
COc1ccc2c(c1OC)C(=O)O[C@@H]2[C@H]1c2c(c(CC[Si](C)(C)C)c3c(c2OC)OCO3)CCN1C(=O)OC(C)(C)C | 21.9
COc1ccc2c(c1OC)C(=O)O[C@@H]2[C@H]1c2c(c(C3COC3)c3c(c2OC)OCO3)CCN1C(=O)OC(C)(C)C | 9.21
COc1ccc2c(c1OC)C(=O)O[C@@H]2[C@H]1c2c(c(C3CCN(C(=O)OC(C)(C)C)C3)c3c(c2OC)OCO3)CCN1C(=O)OC(C)(C)C (some centres not stated) | 22.1
COc1ccc2c(c1OC)C(=O)O[C@@H]2[C@H]1c2c(c(C3CCCC3)c3c(c2OC)OCO3)CCN1C(=O)OC(C)(C)C | 11.6
COc1ccc2c(c1OC)C(=O)O[C@@H]2[C@H]1c2c(c(CC3CCN(C(=O)OC(C)(C)C)C3)c3c(c2OC)OCO3)CCN1C(=O)OC(C)(C)C (some centres not stated) | 23.2
COc1ccc2c(c1OC)C(=O)O[C@@H]2[C@H]1c2c(c(CCCNC(=O)OC(C)(C)C)c3c(c2OC)OCO3)CCN1C(=O)OC(C)(C)C | 28.9

tested on: MOLM-13; test: Antiproliferative activity against human MOLM-13 cells assessed as cell growth inhibition at 10 uM incubated for 48 hrs by CCK8 assay relative to control; type: functional; details: read-out: GI; how it was run: as §1

Compound | inhibition of growth at 10 µM [%]
COc1ccc2c(c1OC)C(=O)O[C@@H]2[C@H]1c2c(c(C3CN(C(=O)OC(C)(C)C)C3)c3c(c2OC)OCO3)CCN1C(=O)OC(C)(C)C | 49.7
COc1ccc2c(c1OC)C(=O)O[C@@H]2[C@H]1c2c(c(CC[Si](C)(C)C)c3c(c2OC)OCO3)CCN1C(=O)OC(C)(C)C | 46.9
COc1ccc2c(c1OC)C(=O)O[C@@H]2[C@H]1c2c(c(C3COC3)c3c(c2OC)OCO3)CCN1C(=O)OC(C)(C)C | 11.7
COc1ccc2c(c1OC)C(=O)O[C@@H]2[C@H]1c2c(c(C3CCN(C(=O)OC(C)(C)C)C3)c3c(c2OC)OCO3)CCN1C(=O)OC(C)(C)C (some centres not stated) | 54.8
COc1ccc2c(c1OC)C(=O)O[C@@H]2[C@H]1c2c(c(C3CCCC3)c3c(c2OC)OCO3)CCN1C(=O)OC(C)(C)C | 40
COc1ccc2c(c1OC)C(=O)O[C@@H]2[C@H]1c2c(c(CC3CCN(C(=O)OC(C)(C)C)C3)c3c(c2OC)OCO3)CCN1C(=O)OC(C)(C)C (some centres not stated) | 52.5
COc1ccc2c(c1OC)C(=O)O[C@@H]2[C@H]1c2c(c(CCCNC(=O)OC(C)(C)C)c3c(c2OC)OCO3)CCN1C(=O)OC(C)(C)C | 48.2

tested on: JeKo-1; test: Antiproliferative activity against human JeKo-1 cells assessed as cell growth inhibition at 10 uM incubated for 48 hrs by CCK8 assay relative to control; type: functional; details: read-out: GI; how it was run: as §1

Compound | inhibition of growth at 10 µM [%]
COc1ccc2c(c1OC)C(=O)O[C@@H]2[C@H]1c2c(c(C3CN(C(=O)OC(C)(C)C)C3)c3c(c2OC)OCO3)CCN1C(=O)OC(C)(C)C | 17.6
COc1ccc2c(c1OC)C(=O)O[C@@H]2[C@H]1c2c(c(CC[Si](C)(C)C)c3c(c2OC)OCO3)CCN1C(=O)OC(C)(C)C | < 5
COc1ccc2c(c1OC)C(=O)O[C@@H]2[C@H]1c2c(c(C3COC3)c3c(c2OC)OCO3)CCN1C(=O)OC(C)(C)C | 13.3
COc1ccc2c(c1OC)C(=O)O[C@@H]2[C@H]1c2c(c(C3CCN(C(=O)OC(C)(C)C)C3)c3c(c2OC)OCO3)CCN1C(=O)OC(C)(C)C (some centres not stated) | 14.9
COc1ccc2c(c1OC)C(=O)O[C@@H]2[C@H]1c2c(c(C3CCCC3)c3c(c2OC)OCO3)CCN1C(=O)OC(C)(C)C | 5.81
COc1ccc2c(c1OC)C(=O)O[C@@H]2[C@H]1c2c(c(CC3CCN(C(=O)OC(C)(C)C)C3)c3c(c2OC)OCO3)CCN1C(=O)OC(C)(C)C (some centres not stated) | 7.92
COc1ccc2c(c1OC)C(=O)O[C@@H]2[C@H]1c2c(c(CCCNC(=O)OC(C)(C)C)c3c(c2OC)OCO3)CCN1C(=O)OC(C)(C)C | 10.6

tested on: A549; test: Antiproliferative activity against human A549 cells assessed as cell growth inhibition at 10 uM incubated for 48 hrs by CCK8 assay relative to control; type: functional; details: read-out: GI; how it was run: as §1

Compound | inhibition of growth at 10 µM [%]
COc1ccc2c(c1OC)C(=O)O[C@@H]2[C@H]1c2c(c(C3CN(C(=O)OC(C)(C)C)C3)c3c(c2OC)OCO3)CCN1C(=O)OC(C)(C)C | < 5
COc1ccc2c(c1OC)C(=O)O[C@@H]2[C@H]1c2c(c(CC[Si](C)(C)C)c3c(c2OC)OCO3)CCN1C(=O)OC(C)(C)C | < 5
COc1ccc2c(c1OC)C(=O)O[C@@H]2[C@H]1c2c(c(C3COC3)c3c(c2OC)OCO3)CCN1C(=O)OC(C)(C)C | < 5
COc1ccc2c(c1OC)C(=O)O[C@@H]2[C@H]1c2c(c(C3CCN(C(=O)OC(C)(C)C)C3)c3c(c2OC)OCO3)CCN1C(=O)OC(C)(C)C (some centres not stated) | 17.7
COc1ccc2c(c1OC)C(=O)O[C@@H]2[C@H]1c2c(c(C3CCCC3)c3c(c2OC)OCO3)CCN1C(=O)OC(C)(C)C | < 5
COc1ccc2c(c1OC)C(=O)O[C@@H]2[C@H]1c2c(c(CC3CCN(C(=O)OC(C)(C)C)C3)c3c(c2OC)OCO3)CCN1C(=O)OC(C)(C)C (some centres not stated) | < 5
COc1ccc2c(c1OC)C(=O)O[C@@H]2[C@H]1c2c(c(CCCNC(=O)OC(C)(C)C)c3c(c2OC)OCO3)CCN1C(=O)OC(C)(C)C | < 5

tested on: HeLa; test: Antiproliferative activity against human HeLa cells assessed as cell growth inhibition at 10 uM incubated for 48 hrs by CCK8 assay relative to control; type: functional; details: read-out: GI; how it was run: as §1

Compound | inhibition of growth at 10 µM [%]
COc1ccc2c(c1OC)C(=O)O[C@@H]2[C@H]1c2c(c(C3CN(C(=O)OC(C)(C)C)C3)c3c(c2OC)OCO3)CCN1C(=O)OC(C)(C)C | < 5
COc1ccc2c(c1OC)C(=O)O[C@@H]2[C@H]1c2c(c(CC[Si](C)(C)C)c3c(c2OC)OCO3)CCN1C(=O)OC(C)(C)C | < 5
COc1ccc2c(c1OC)C(=O)O[C@@H]2[C@H]1c2c(c(C3COC3)c3c(c2OC)OCO3)CCN1C(=O)OC(C)(C)C | 14.9
COc1ccc2c(c1OC)C(=O)O[C@@H]2[C@H]1c2c(c(C3CCN(C(=O)OC(C)(C)C)C3)c3c(c2OC)OCO3)CCN1C(=O)OC(C)(C)C (some centres not stated) | < 5
COc1ccc2c(c1OC)C(=O)O[C@@H]2[C@H]1c2c(c(C3CCCC3)c3c(c2OC)OCO3)CCN1C(=O)OC(C)(C)C | < 5
COc1ccc2c(c1OC)C(=O)O[C@@H]2[C@H]1c2c(c(CC3CCN(C(=O)OC(C)(C)C)C3)c3c(c2OC)OCO3)CCN1C(=O)OC(C)(C)C (some centres not stated) | < 5
COc1ccc2c(c1OC)C(=O)O[C@@H]2[C@H]1c2c(c(CCCNC(=O)OC(C)(C)C)c3c(c2OC)OCO3)CCN1C(=O)OC(C)(C)C | < 5

tested on: U-251; test: Antiproliferative activity against human U-251 cells assessed as cell growth inhibition at 10 uM incubated for 48 hrs by CCK8 assay relative to control; type: functional; details: read-out: GI; how it was run: as §1

Compound | inhibition of growth at 10 µM [%]
COc1ccc2c(c1OC)C(=O)O[C@@H]2[C@H]1c2c(c(C3CN(C(=O)OC(C)(C)C)C3)c3c(c2OC)OCO3)CCN1C(=O)OC(C)(C)C | < 5
COc1ccc2c(c1OC)C(=O)O[C@@H]2[C@H]1c2c(c(CC[Si](C)(C)C)c3c(c2OC)OCO3)CCN1C(=O)OC(C)(C)C | < 5
COc1ccc2c(c1OC)C(=O)O[C@@H]2[C@H]1c2c(c(C3COC3)c3c(c2OC)OCO3)CCN1C(=O)OC(C)(C)C | 12.3
COc1ccc2c(c1OC)C(=O)O[C@@H]2[C@H]1c2c(c(C3CCN(C(=O)OC(C)(C)C)C3)c3c(c2OC)OCO3)CCN1C(=O)OC(C)(C)C (some centres not stated) | < 5
COc1ccc2c(c1OC)C(=O)O[C@@H]2[C@H]1c2c(c(C3CCCC3)c3c(c2OC)OCO3)CCN1C(=O)OC(C)(C)C | < 5
COc1ccc2c(c1OC)C(=O)O[C@@H]2[C@H]1c2c(c(CC3CCN(C(=O)OC(C)(C)C)C3)c3c(c2OC)OCO3)CCN1C(=O)OC(C)(C)C (some centres not stated) | < 5
COc1ccc2c(c1OC)C(=O)O[C@@H]2[C@H]1c2c(c(CCCNC(=O)OC(C)(C)C)c3c(c2OC)OCO3)CCN1C(=O)OC(C)(C)C | < 5
